Experimental data reported in ChEMBL document CHEMBL3860041, “Synthesis, biological evaluation and molecular modeling study of some new methoxylated 2-benzylthio-quinazoline-4(3H)-ones as nonclassical antifolates” (Bioorg Med Chem Lett, 2016).

Assays:
Format in all cases: functional
Cancer cell lines [1] = test: Potency index, ratio of 5-fluorouracil GI50 to compound GI50 for human ovarian cancer cells
Outline: (§1)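 GI50 for each cell line came from NCI panel testing over a 5-log dose range, with 5-fluorouracil tested alongside as the reference drug. The index relates the 5-fluorouracil GI50 to the compound GI50 within each tumour subpanel.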

[2] = Growth inhibition of human MDA-MB-231 cells at 10 uM after 48 hrs by SRB assay relative to control; settings: MDA-MB-231, 48 h, read-out: GI
Outline: (§2)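 NCI 60-cell-line panel, nine tumor subpanels; compounds tested at a single dose of 10 μM in the primary screen.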

[3] = Growth inhibition of human HCC2998 cells at 10 uM after 48 hrs by SRB assay relative to control; settings: HCC 2998, 48 h, read-out: GI; outline: as §2
Cancer cell lines [4] = test: Potency index, ratio of 5-fluorouracil GI50 to compound GI50 for human non-small cell lung cancer cells; outline: as §1
[5] = Growth inhibition of human non-small cell lung cancer cells after 48 hrs by SRB assay; settings: Cancer cell lines
Outline: (§3)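 Follow-up NCI panel testing over a 5-log dose range for each cell line. GI50, TGI and LC50 were monitored, with 5-fluorouracil run as the positive control. Values are grouped by tumour subpanel.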

Cancer cell lines [6] = test: Potency index, ratio of 5-fluorouracil GI50 to compound GI50 for human colon cancer cells; outline: as §1
[7] = Growth inhibition of human Hs 578T cells at 10 uM after 48 hrs by SRB assay relative to control; settings: read-out: GI; outline: as §2
Leukemia cell = test: Potency index, ratio of 5-fluorouracil GI50 to compound GI50 for human leukemia cells; outline: as §1
[8] = Growth inhibition of human SF295 cells at 10 uM after 48 hrs by SRB assay relative to control; settings: SF-295, 48 h, read-out: GI; outline: as §2
[9] = Growth inhibition of human SN12C cells at 10 uM after 48 hrs by SRB assay relative to control; settings: read-out: GI
Outline: (§4)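 Primary screen across the full NCI 60 human tumour cell line panel, which covers nine tumour subpanels. A single dose of 10 μM was applied to each line, and growth was recorded for each cell line.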

[10] = Growth inhibition of human KM12 cells at 10 uM after 48 hrs by SRB assay relative to control; settings: KM12, 48 h, read-out: GI; outline: as §2
[11] = Growth inhibition of human colon cancer cells after 48 hrs by SRB assay; settings: Cancer cell lines; outline: as §3
[12] = Growth inhibition of human OVCAR8 cells at 10 uM after 48 hrs by SRB assay relative to control; settings: OVCAR-8, 48 h, read-out: GI; outline: as §2
[13] = Growth inhibition of human T47D cells at 10 uM after 48 hrs by SRB assay relative to control; settings: read-out: GI; outline: as §4
[14] = Growth inhibition of human HOP62 cells at 10 uM after 48 hrs by SRB assay relative to control; settings: HOP-62, 48 h, read-out: GI; outline: as §2
[15] = Growth inhibition of human ovarian cancer cells after 48 hrs by SRB assay; settings: Cancer cell lines; outline: as §3
Melanoma cell = test: Potency index, ratio of 5-fluorouracil GI50 to compound GI50 for human melanoma cells; outline: as §1
[16] = Growth inhibition of human MALME-3M cells at 10 uM after 48 hrs by SRB assay relative to control; settings: read-out: GI; outline: as §2
[17] = Growth inhibition of human OVCAR5 cells at 10 uM after 48 hrs by SRB assay relative to control; settings: OVCAR-5, 48 h, read-out: GI; outline: as §2
[18] = Growth inhibition of human NCI-H460 cells at 10 uM after 48 hrs by SRB assay relative to control; settings: NCI-H460, 48 h, read-out: GI; outline: as §2
[19] = Growth inhibition of human renal cancer cells after 48 hrs by SRB assay; settings: Cancer cell lines; outline: as §3
[20] = Growth inhibition of human COLO205 cells at 10 uM after 48 hrs by SRB assay relative to control; settings: COLO 205, 48 h, read-out: GI; outline: as §2
[21] = Growth inhibition of human M14 cells at 10 uM after 48 hrs by SRB assay relative to control; settings: M14, 48 h, read-out: GI; outline: as §2
[22] = Growth inhibition of human 786-0 cells at 10 uM after 48 hrs by SRB assay relative to control; settings: 786-0, 48 h, read-out: GI; outline: as §2
[23] = Growth inhibition of human U251 cells at 10 uM after 48 hrs by SRB assay relative to control; settings: U-251, 48 h, read-out: GI; outline: as §4
[24] = Growth inhibition of human A549 cells at 10 uM after 48 hrs by SRB assay relative to control; settings: A549, 48 h, read-out: GI; outline: as §2
[25] = Growth inhibition of human NCI-322M cells at 10 uM after 48 hrs by SRB assay relative to control; settings: read-out: GI; outline: as §2
[26] = Growth inhibition of human HCT15 cells at 10 uM after 48 hrs by SRB assay relative to control; settings: HCT-15, 48 h, read-out: GI; outline: as §2
[27] = Growth inhibition of human RXF393 cells at 10 uM after 48 hrs by SRB assay relative to control; settings: RXF 393, 48 h, read-out: GI; outline: as §2
[28] = Growth inhibition of human melanoma cells after 48 hrs by SRB assay; settings: Melanoma cell; outline: as §3
[29] = Growth inhibition of human PC3 cells at 10 uM after 48 hrs by SRB assay relative to control; settings: PC-3, 48 h, read-out: GI; outline: as §2
[30] = Growth inhibition of human HL-60(TB) cells at 10 uM after 48 hrs by SRB assay relative to control; settings: HL-60, 48 h, read-out: GI
Outline: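 NCI disease-oriented human tumour cell line screen: primary single-dose assay at 10 μM across the full 60-cell-line panel spanning nine tumour subpanels.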

[31] = Growth inhibition of human SKOV3 cells at 10 uM after 48 hrs by SRB assay relative to control; settings: SK-OV-3, 48 h, read-out: GI; outline: as §4
[32] = Growth inhibition of human NCI-H522 cells at 10 uM after 48 hrs by SRB assay relative to control; settings: NCI-H522, 48 h, read-out: GI; outline: as §2
[33] = Growth inhibition of human SK-MEL-2 cells at 10 uM after 48 hrs by SRB assay relative to control; settings: SK-MEL-2, 48 h, read-out: GI; outline: as §4
[34] = Growth inhibition of human NCI/ADR-RES cells at 10 uM after 48 hrs by SRB assay relative to control; settings: read-out: GI; outline: as §2

COc1cc2nc(SCc3cc(OC)c(OC)c(OC)c3)n(Cc3ccccc3)c(=O)c2cc1OC
RatioGI50 (Cancer cell lines [1]): 2 - 10
inhibition of growth at 10 µM [2]: 64%
inhibition of growth at 10 µM [3]: 59.2%
RatioGI50 (Cancer cell lines [4]): 2 - 10
GI50 [5]: 3.6 µM
LC50 (concentration killing 50% of cells) [5]: 94.5 µM
TGI [5]: 63.1 µM
RatioGI50 (Cancer cell lines [6]): 2 - 10
inhibition of growth at 10 µM [7]: 73.3%
RatioGI50 (Leukemia cell): 2 - 10
inhibition of growth at 10 µM [8]: 80.3%
inhibition of growth at 10 µM [9]: 58.8%
inhibition of growth at 10 µM [10]: 84.6%
GI50 [11]: 2.2 µM
LC50 [11]: > 100 µM
TGI [11]: 87.8 µM
inhibition of growth at 10 µM [12]: < 10%
inhibition of growth at 10 µM [13]: 64.1%
inhibition of growth at 10 µM [14]: 58.6%
GI50 [15]: 6.4 µM
LC50 (50% lethal concentration) [15]: > 100 µM
TGI [15]: 62.7 µM
RatioGI50 (Melanoma cell): 2 - 10
inhibition of growth at 10 µM [16]: 78.1%
inhibition of growth at 10 µM [17]: 46.3%
inhibition of growth at 10 µM [18]: 77.7%
GI50 [19]: 4.7 µM
LC50 [19]: 85.7 µM
TGI [19]: 49.1 µM
inhibition of growth at 10 µM [20]: 92.6%
inhibition of growth at 10 µM [21]: 85.2%
inhibition of growth at 10 µM [22]: 63.3%
inhibition of growth at 10 µM [23]: 71%
inhibition of growth at 10 µM [24]: 63.2%
inhibition of growth at 10 µM [25]: 54.6%
inhibition of growth at 10 µM [26]: 79.9%
inhibition of growth at 10 µM [27]: 95.5%
GI50 [28]: 2.6 µM
LC50 [28]: 78.7 µM
TGI [28]: 45.9 µM
inhibition of growth at 10 µM [29]: 51.2%
inhibition of growth at 10 µM [30]: 88.1%
inhibition of growth at 10 µM [31]: 70.2%

COc1cc(CSc2nc3ccc(C)cc3c(=O)n2-c2ccccc2)cc(OC)c1OC
RatioGI50 (Cancer cell lines [1]): 10
inhibition of growth at 10 µM [2]: 62.1%
inhibition of growth at 10 µM [3]: 50.3%
RatioGI50 (Cancer cell lines [4]): 10
GI50 [5]: 3 µM
LC50 (concentration killing 50% of cells) [5]: > 100 µM
TGI [5]: 87 µM
RatioGI50 (Cancer cell lines [6]): 10
inhibition of growth at 10 µM [7]: 71.8%
RatioGI50 (Leukemia cell): 10
inhibition of growth at 10 µM [8]: 67.2%
inhibition of growth at 10 µM [9]: 63%
inhibition of growth at 10 µM [10]: 74.7%
GI50 [11]: 1.3 µM
LC50 [11]: > 100 µM
TGI [11]: 86.3 µM
inhibition of growth at 10 µM [12]: 47.2%
inhibition of growth at 10 µM [13]: 71.8%
inhibition of growth at 10 µM [14]: 62.2%
GI50 [15]: 4 µM
LC50 (50% lethal concentration) [15]: > 100 µM
TGI [15]: 84.6 µM
RatioGI50 (Melanoma cell): 10
inhibition of growth at 10 µM [16]: 57.6%
inhibition of growth at 10 µM [17]: 53.6%
inhibition of growth at 10 µM [32]: 91.7%
inhibition of growth at 10 µM [18]: 79.8%
GI50 [19]: 4.2 µM
LC50 [19]: > 100 µM
TGI [19]: 76.9 µM
inhibition of growth at 10 µM [21]: 82.8%
inhibition of growth at 10 µM [22]: 62.4%
inhibition of growth at 10 µM [23]: 61.5%
inhibition of growth at 10 µM [24]: 60.7%
inhibition of growth at 10 µM [25]: 52.6%
inhibition of growth at 10 µM [33]: 85.3%
inhibition of growth at 10 µM [26]: 69.9%
inhibition of growth at 10 µM [27]: 85.8%
inhibition of growth at 10 µM [34]: 82.2%
GI50 [28]: 3.9 µM
LC50 [28]: > 100 µM
TGI [28]: 82.2 µM
inhibition of growth at 10 µM [29]: 51%
inhibition of growth at 10 µM [30]: 87.8%
inhibition of growth at 10 µM [31]: 86.4%
